In ChEMBL document CHEMBL4334542, “Antimalarial N 1,N 3-Dialkyldioxonaphthoimidazoliums: Synthesis, Biological Activity, and Structure-activity Relationships” (ACS Med Chem Lett, 2020):
The source made the active and inactive calls. No cut-off for these calls is given here.

How the values were obtained:
Plasmodium falciparum [1] = experiment: Antimalarial activity against asexual stage of Plasmodium falciparum NF54 assessed as reduction in parasite growth incubated for 96 hrs by SYBR Green I dye-based fluorescence assay; format: functional, organism-based; details: NF54, 96 h
How it was run: (§1)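 Asexual NF54, K1 and W2 parasites; proliferation read as SYBR Green I fluorescence. IC50 is the concentration giving 50% of the net SYBR Green I fluorescence of untreated control cultures; mean ± SEM of n = 3 independent biological replicates.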

[2] = Toxicity in C57BL/6 mouse at 20 mg/kg, po; format: organism-based; details: in vivo
How it was run: (§2)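 Male C57BL6 mice given one dose, 2 mg/kg iv or 20 mg/kg oral (n=3 per route), checked for signs of distress 24 h after dosing.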

[3] = Oral bioavailability in C57BL/6 mouse at 20 mg/kg measured upto 24 hrs by LCMS analysis; format: ADME, organism-based; details: in vivo
Plasmodium falciparum [4] = experiment: Antimalarial activity against asexual stage of Plasmodium falciparum Dd2 infected in erythrocytes assessed as reduction in parasite growth incubated for 48 hrs under hypoxic condition by Hoechst 33342 staining based flow cytometry; format: functional, organism-based; details: Dd2, 48 h
How it was run: (§3)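 Asexual Dd2 and 3D7 parasites in erythrocytes; DNA content of infected cells measured by Hoechst 33342 staining and FACS. IC50 is the concentration giving 50% of the net fluorescence of untreated control cultures; mean ± SD of n = 3 separate determinations.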

[5] = Cmax in C57BL/6 mouse at 20 mg/kg, po measured upto 24 hrs by LCMS analysis; format: ADME, organism-based; set-up: dose 20 mg/kg, route oral; details: in vivo
Plasmodium falciparum [6] = experiment: Antimalarial activity against Plasmodium falciparum K1 incubated for 48 hrs by [3H]-hypoxanthine incorporation assay; format: functional, organism-based
Plasmodium falciparum [7] = experiment: Antimalarial activity against Plasmodium falciparum NF54 incubated for 48 hrs by [3H]-hypoxanthine incorporation assay; format: functional, organism-based
[8] = Half life in C57BL/6 mouse at 2 mg/kg, iv measured upto 24 hrs by LCMS analysis; format: ADME, organism-based; details: in vivo
[9] = Volume of distribution in C57BL/6 mouse at 2 mg/kg, iv measured upto 24 hrs by LCMS analysis; format: ADME, organism-based; details: in vivo
Plasmodium falciparum [10] = experiment: Antimalarial activity against Plasmodium falciparum NF54 early gametocytes transfected with luciferase gene incubated for 48 hrs by luciferase reporter gene assay; format: functional, organism-based; details: NF54, 48 h
How it was run: (§4)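 Gametocytes of NF54-Pfs16-GFP-Luc, early (>95% stage II/III) or late (>90% stage IV/V); luciferase read-out. IC50 is the concentration giving 50% reduction of luminescence; mean ± SEM of n = 3 independent biological replicates.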

[11] = Stability in rat liver microsomes incubated for 45 mins in presence of NADPH by chromatographic analysis; format: ADME, Microsome; details: 0.75 h
Plasmodium falciparum [12] = experiment: Antimalarial activity against Plasmodium falciparum NF54 late gametocytes transfected with luciferase gene incubated for 48 hrs by luciferase reporter gene assay; format: functional, organism-based; details: NF54, 48 h; how it was run: as §4
[13] = Time at which plasma concentration stays above in vitro IC50 for asexual stage of Plasmodium falciparum 3D7 infected in erythrocytes in C57BL/6 mouse at 20 mg/kg, po; format: ADME, organism-based; details: in vivo
[14] = Toxicity in C57BL/6 mouse assessed as distress effect at 2 mg/kg, iv observed upto 24 hrs; format: organism-based; details: in vivo; how it was run: as §2
[15] = Toxicity in C57BL/6 mouse assessed as distress effect at 20 mg/kg, po observed upto 24 hrs; format: organism-based; details: in vivo; how it was run: as §2
[16] = Effective permeability of compound at pH 7.4 measured after 16 hrs PAMPA; format: ADME; details: pH 7.4, 16 h
Plasmodium falciparum [17] = experiment: Antimalarial activity against Plasmodium falciparum 3D7 infected in NOD-SCID IL-2Ry deficient mouse assessed as reduction in parasitemia at 50 mg/kg, po administered on day 3 to 6 and measured on day 7 by TER-119-PE and SYTO-19 dye based flow cytometry; format: functional, organism-based
How it was run: (§5)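 Humanized mouse infected with P. falciparum Pf3D7 0087/N9; oral dosing on Days 3–6 at 5 dose levels spanning 1–50 mg/kg. Parasitemia measured each treatment day and on Day 7. ED90 from non-linear fit of log Day-7 parasitemia against oral dose, relative to untreated controls.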

[18] = Tmax in C57BL/6 mouse at 20 mg/kg, po measured upto 24 hrs by LCMS analysis; format: ADME, organism-based; details: in vivo
[19] = Toxicity in C57BL/6 mouse at 2 mg/kg, iv; format: organism-based; details: in vivo; how it was run: as §2
[20] = Half life in C57BL/6 mouse at 20 mg/kg, po measured upto 24 hrs by LCMS analysis; format: ADME, organism-based; details: in vivo
CHO-K1 = experiment: Cytotoxicity against CHOK1 cells assessed as reduction in cell viability incubated for 48 hrs by CellTiter 96 aqueous one solution assay; format: cell-based; details: Cricetulus griseus, CHO-K1, 48 h
How it was run: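 Cell growth measured by a tetrazolium dye assay. IC50 is the concentration reducing growth by 50% relative to untreated cultures; mean ± SD of n = 3 separate determinations.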

Plasmodium falciparum [21] = experiment: Antimalarial activity against asexual stage of Plasmodium falciparum W2 assessed as reduction in parasite growth incubated for 96 hrs by SYBR Green I dye-based fluorescence assay; format: functional, organism-based; details: W2, 96 h
[22] = Solubility of compound at pH 7.4 measured after 24 hrs; format: physicochemical; details: buffer
How it was run: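 Water solubility measured at pH 7.4.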

[23] = AUC (0 to last) at steady state in C57BL/6 mouse at 2 mg/kg, iv measured upto […] by LCMS analysis; format: ADME, organism-based; set-up: dose 2 mg/kg, time 0 - last, route intravenous; details: in vivo
[24] = AUC (0 to last) in C57BL/6 mouse at 20 mg/kg, po measured upto 24 hrs by LCMS analysis; format: ADME, organism-based; set-up: dose 20 mg/kg, time 0 - last, route oral; details: in vivo
Plasmodium falciparum [25] = experiment: Antimalarial activity against Plasmodium falciparum TM90C2B incubated for 48 hrs by [3H]-hypoxanthine incorporation assay; format: functional, organism-based
Plasmodium falciparum [26] = experiment: Antimalarial activity against asexual stage of Plasmodium falciparum K1 assessed as reduction in parasite growth incubated for 96 hrs by SYBR Green I dye-based fluorescence assay; format: functional, organism-based; details: K1, 96 h; how it was run: as §1
Plasmodium falciparum [27] = experiment: Antimalarial activity against Plasmodium falciparum 3D7 infected in orally dosed NOD-SCID IL-2Ry deficient mouse assessed as reduction in parasitemia administered on day 3 to 6 and measured on day 7 by TER-119-PE and SYTO-19 dye based flow cytometry; format: functional; details: 3D7, po; how it was run: as §5
Plasmodium falciparum [28] = experiment: Antimalarial activity against asexual stage of Plasmodium falciparum 3D7 infected in erythrocytes assessed as reduction in parasite growth incubated for 48 hrs under hypoxic condition by Hoechst 33342 staining based flow cytometry; format: functional, organism-based; details: 3D7, 48 h; how it was run: as §3
[29] = Redox cycling activity of the compound […] measured after 45 mins by phenol red reagent based horseradish peroxidase coupled assay
How it was run: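 Redox cycling EC50 determined by the phenol red horseradish peroxidase assay.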

Cc1n(C(C)C)c2c([n+]1C(C)C)C(=O)c1ccccc1C2=O.[Br-]
IC50 (Plasmodium falciparum [1]): 1.43 nM | Activity [2]: Non-Toxic | bioavailability [3]: 5% | IC50 (Plasmodium falciparum [4]): 4.7 nM | Cmax [5]: 337 nM | IC50 (Plasmodium falciparum [6]): 1.9 nM | IC50 (Plasmodium falciparum [7]): 1 nM | half-life [8]: 1.4 h | Vd [9]: 8.3 L/kg | IC50 (Plasmodium falciparum [10]): 72 nM | Stability [11]: Stable | IC50 (Plasmodium falciparum [12]): 653 nM | Time [13]: 24 h | Activity [14]: Non-Toxic | Activity [15]: Non-Toxic | Peff [16]: Impermeable | Activity (Plasmodium falciparum [17]): inactive | Tmax [18]: 2 h | Activity [19]: Non-Toxic | half-life [20]: 11.3 h | IC50 (CHO-K1): 56700 nM | IC50 (Plasmodium falciparum [21]): 2.18 nM | solubility at 24 h [22]: > 100 µM | AUClast [23]: 130 µmol·min/L | AUClast [24]: 69 µmol·min/L | IC50 (Plasmodium falciparum [25]): 1.6 nM | IC50 (Plasmodium falciparum [26]): 2.5 nM | ED90 (Plasmodium falciparum [27]): 34 mg/kg | IC50 (Plasmodium falciparum [28]): 6.5 nM | Activity [29]: Active
